The M2OR odorant receptor database

Experiments:
Settings in all cases: stereoisomer not certain
UniProt Q7TR71 = target: T1, UniProt Q7TR71
T1 sequence (whole entry): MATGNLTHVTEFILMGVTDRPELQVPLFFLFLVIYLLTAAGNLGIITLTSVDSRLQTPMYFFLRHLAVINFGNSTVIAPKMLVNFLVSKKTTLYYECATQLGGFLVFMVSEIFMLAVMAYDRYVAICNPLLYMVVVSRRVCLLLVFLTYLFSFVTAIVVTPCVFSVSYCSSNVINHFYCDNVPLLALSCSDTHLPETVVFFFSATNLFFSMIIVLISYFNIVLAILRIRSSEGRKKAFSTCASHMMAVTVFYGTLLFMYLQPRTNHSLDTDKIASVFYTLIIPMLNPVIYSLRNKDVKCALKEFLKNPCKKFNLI
In short: (§1)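 Each receptor–molecule pair is labelled responsive or non-responsive (inactive) according to whether the original authors judged the measured signal statistically different from baseline. The data were taken from the main text and supplementary material of published papers and checked for typos and inconsistencies. Assay methods differed by source, with transient luciferase assays in mammalian cell lines being common.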

UniProt Q7TR79 = target: T2, UniProt Q7TR79
T2 sequence (whole entry): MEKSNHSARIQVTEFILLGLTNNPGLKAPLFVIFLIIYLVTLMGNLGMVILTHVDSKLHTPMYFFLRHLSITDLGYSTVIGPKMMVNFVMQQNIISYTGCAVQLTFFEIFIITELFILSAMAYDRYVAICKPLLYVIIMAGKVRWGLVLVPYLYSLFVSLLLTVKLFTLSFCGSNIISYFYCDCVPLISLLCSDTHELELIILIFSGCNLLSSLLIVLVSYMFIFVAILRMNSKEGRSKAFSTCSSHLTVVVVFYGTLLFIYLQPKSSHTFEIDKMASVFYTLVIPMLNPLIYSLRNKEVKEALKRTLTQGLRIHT
In short: as §1

UniProt Q7TRA3 = target: T3, UniProt Q7TRA3
T3 sequence (whole entry): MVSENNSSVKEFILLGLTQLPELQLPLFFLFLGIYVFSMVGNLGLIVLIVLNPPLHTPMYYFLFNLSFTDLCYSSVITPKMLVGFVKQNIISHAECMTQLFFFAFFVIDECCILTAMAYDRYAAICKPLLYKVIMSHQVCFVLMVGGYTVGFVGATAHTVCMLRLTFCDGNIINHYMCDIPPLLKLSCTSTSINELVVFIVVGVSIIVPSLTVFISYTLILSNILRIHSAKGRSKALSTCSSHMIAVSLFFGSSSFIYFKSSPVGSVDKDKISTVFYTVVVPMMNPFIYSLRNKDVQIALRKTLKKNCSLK
In short: as §1

UniProt Q7TRE4 = target: T4, UniProt Q7TRE4
T4 sequence (whole entry): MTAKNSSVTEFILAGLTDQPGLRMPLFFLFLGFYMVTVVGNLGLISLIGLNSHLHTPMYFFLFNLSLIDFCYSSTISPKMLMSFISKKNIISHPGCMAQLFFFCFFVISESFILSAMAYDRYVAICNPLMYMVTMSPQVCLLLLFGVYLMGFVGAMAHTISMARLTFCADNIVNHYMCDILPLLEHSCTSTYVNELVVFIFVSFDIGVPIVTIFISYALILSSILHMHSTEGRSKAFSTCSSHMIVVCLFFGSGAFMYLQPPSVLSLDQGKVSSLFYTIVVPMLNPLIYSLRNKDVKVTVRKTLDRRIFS
In short: as §1

UniProt Q7TRW1 = target: T5, UniProt Q7TRW1
T5 sequence (whole entry): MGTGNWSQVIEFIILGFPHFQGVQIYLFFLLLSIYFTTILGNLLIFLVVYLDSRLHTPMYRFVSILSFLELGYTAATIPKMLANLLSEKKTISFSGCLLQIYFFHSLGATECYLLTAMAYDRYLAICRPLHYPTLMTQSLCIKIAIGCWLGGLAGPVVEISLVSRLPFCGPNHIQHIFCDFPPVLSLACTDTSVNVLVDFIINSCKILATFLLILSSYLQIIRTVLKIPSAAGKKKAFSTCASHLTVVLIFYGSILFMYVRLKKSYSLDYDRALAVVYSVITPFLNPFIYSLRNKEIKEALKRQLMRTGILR
In short: as §1

UniProt Q7TRX0 = target: T6, UniProt Q7TRX0
T6 sequence (whole entry): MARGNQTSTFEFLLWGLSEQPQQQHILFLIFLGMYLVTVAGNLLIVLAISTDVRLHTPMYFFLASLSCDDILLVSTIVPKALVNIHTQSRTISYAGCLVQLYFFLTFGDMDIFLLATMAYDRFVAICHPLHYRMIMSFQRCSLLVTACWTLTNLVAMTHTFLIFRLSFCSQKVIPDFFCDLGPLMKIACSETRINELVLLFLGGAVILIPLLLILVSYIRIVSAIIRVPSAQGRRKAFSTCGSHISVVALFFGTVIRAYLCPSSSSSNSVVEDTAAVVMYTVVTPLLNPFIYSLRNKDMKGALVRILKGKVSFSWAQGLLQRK
In short: as §1

UniProt Q8VEU7 = target: T7, UniProt Q8VEU7
T7 sequence (whole entry): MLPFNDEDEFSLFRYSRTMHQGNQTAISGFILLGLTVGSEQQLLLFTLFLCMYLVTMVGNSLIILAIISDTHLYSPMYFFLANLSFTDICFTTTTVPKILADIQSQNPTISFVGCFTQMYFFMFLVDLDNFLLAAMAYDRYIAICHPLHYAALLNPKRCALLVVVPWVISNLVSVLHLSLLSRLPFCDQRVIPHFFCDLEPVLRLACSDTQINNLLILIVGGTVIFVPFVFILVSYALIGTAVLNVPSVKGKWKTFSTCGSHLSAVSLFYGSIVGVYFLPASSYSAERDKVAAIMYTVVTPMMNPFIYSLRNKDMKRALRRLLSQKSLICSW
In short: as §1

UniProt Q8VF05 = target: T8, UniProt Q8VF05
T8 sequence (whole entry): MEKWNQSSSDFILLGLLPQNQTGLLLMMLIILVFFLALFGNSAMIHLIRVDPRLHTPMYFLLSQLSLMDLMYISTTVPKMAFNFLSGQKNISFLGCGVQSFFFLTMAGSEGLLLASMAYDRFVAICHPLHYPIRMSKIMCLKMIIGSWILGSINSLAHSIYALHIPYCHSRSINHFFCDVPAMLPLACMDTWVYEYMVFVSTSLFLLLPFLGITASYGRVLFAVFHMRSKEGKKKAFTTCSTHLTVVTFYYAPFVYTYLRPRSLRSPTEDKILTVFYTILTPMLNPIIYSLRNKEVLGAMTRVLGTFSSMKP
In short: as §1

UniProt Q7TRM0 = target: T9, UniProt Q7TRM0
T9 sequence (whole entry): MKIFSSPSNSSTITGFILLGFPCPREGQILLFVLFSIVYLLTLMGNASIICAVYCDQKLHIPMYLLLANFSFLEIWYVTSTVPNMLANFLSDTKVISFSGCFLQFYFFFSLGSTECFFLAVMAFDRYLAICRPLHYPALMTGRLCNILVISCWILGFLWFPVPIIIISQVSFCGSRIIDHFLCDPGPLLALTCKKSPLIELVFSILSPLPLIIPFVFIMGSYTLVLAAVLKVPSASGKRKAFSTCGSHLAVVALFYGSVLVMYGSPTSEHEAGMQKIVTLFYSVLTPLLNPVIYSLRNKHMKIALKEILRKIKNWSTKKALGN
In short: as §1

UniProt Q7TRN9 = target: T10, UniProt Q7TRN9
T10 sequence (whole entry): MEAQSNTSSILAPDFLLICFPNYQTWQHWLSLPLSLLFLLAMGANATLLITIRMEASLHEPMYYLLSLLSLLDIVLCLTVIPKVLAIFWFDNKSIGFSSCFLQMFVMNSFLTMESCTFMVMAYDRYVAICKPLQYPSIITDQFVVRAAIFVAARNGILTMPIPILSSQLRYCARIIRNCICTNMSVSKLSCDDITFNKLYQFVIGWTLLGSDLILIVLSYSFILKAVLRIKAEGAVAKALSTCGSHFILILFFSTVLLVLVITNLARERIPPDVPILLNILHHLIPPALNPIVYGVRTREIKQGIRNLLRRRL
In short: as §1

UniProt Q7TRR8 = target: T11, UniProt Q7TRR8
T11 sequence (whole entry): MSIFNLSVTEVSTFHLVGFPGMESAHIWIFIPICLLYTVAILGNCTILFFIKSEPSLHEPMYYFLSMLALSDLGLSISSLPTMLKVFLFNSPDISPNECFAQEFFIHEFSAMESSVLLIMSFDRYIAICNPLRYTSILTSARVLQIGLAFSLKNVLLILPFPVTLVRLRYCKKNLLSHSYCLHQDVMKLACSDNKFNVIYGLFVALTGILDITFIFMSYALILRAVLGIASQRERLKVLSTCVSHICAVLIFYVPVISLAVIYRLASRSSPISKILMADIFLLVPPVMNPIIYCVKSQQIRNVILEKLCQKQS
In short: as §1

Measured: odorant receptor agonist call

CCCCOC=O
inactive: UniProt Q7TR71 | UniProt Q7TR79 | UniProt Q7TRA3 | UniProt Q7TRE4 | UniProt Q7TRW1 | UniProt Q7TRX0 | UniProt Q8VEU7 | UniProt Q8VF05

CCCCCCCCCO
inactive: UniProt Q7TR71 | UniProt Q7TR79 | UniProt Q7TRA3 | UniProt Q7TRE4 | UniProt Q7TRM0 | UniProt Q7TRR8 | UniProt Q7TRW1 | UniProt Q7TRX0 | UniProt Q8VEU7 | UniProt Q8VF05
active: UniProt Q7TRN9

CCCC(=O)C(C)=O
inactive: UniProt Q7TR71 | UniProt Q7TR79 | UniProt Q7TRA3 | UniProt Q7TRE4 | UniProt Q7TRW1 | UniProt Q7TRX0 | UniProt Q8VEU7
active: UniProt Q8VF05

CCCCC(C)=O
inactive: UniProt Q7TR71 | UniProt Q7TR79 | UniProt Q7TRA3 | UniProt Q7TRE4 | UniProt Q7TRW1 | UniProt Q7TRX0 | UniProt Q8VEU7
active: UniProt Q8VF05

CCCCC(=O)CC
inactive: UniProt Q7TR71 | UniProt Q7TR79 | UniProt Q7TRA3 | UniProt Q7TRE4 | UniProt Q7TRW1 | UniProt Q7TRX0 | UniProt Q8VEU7
active: UniProt Q8VF05

CCCCCOC(=O)CCCCC
inactive: UniProt Q7TR71 | UniProt Q7TR79 | UniProt Q7TRA3 | UniProt Q7TRE4 | UniProt Q7TRW1 | UniProt Q7TRX0 | UniProt Q8VEU7 | UniProt Q8VF05

O=C1Cc2ccccc2O1
inactive: UniProt Q7TR71 | UniProt Q7TR79 | UniProt Q7TRA3 | UniProt Q7TRE4 | UniProt Q7TRW1 | UniProt Q7TRX0 | UniProt Q8VEU7 | UniProt Q8VF05

CCCCCC1=C(C)CCC1=O
active: UniProt Q8VF05
inactive: UniProt Q7TR71 | UniProt Q7TR79 | UniProt Q7TRA3 | UniProt Q7TRE4 | UniProt Q7TRW1 | UniProt Q7TRX0 | UniProt Q8VEU7

CC12CCC(CC1=O)C2(C)C (stereo unspecified)
inactive: UniProt Q7TR79 | UniProt Q7TRA3 | UniProt Q7TRE4 | UniProt Q7TRW1 | UniProt Q7TRX0 | UniProt Q8VF05
active: UniProt Q7TR71 | UniProt Q8VEU7

CCCCCCCCCC(=O)[O-].[H+]
inactive: UniProt Q7TR71 | UniProt Q7TR79 | UniProt Q7TRA3 | UniProt Q7TRE4 | UniProt Q7TRW1 | UniProt Q7TRX0 | UniProt Q8VEU7 | UniProt Q8VF05

COc1cnccn1
inactive: UniProt Q7TR79 | UniProt Q7TRX0

COc1nccnc1C
inactive: UniProt Q7TR79 | UniProt Q7TRX0

C=CC(=C)CCC=C(C)C
inactive: UniProt Q7TR79 | UniProt Q7TRX0

CCc1ccccc1O
inactive: UniProt Q7TR79 | UniProt Q7TRX0

CCCCCOC(=O)CCC
inactive: UniProt Q7TR79 | UniProt Q7TRX0

C=C(C)C1CCC(C)C(O)C1 (stereo unspecified)
inactive: UniProt Q7TR79 | UniProt Q7TRX0

C=C(C)C1CC=C(C)CC1 (stereo unspecified)
inactive: UniProt Q7TR79 | UniProt Q7TRX0

CCCCCC(C)O (stereo unspecified)
inactive: UniProt Q7TR79 | UniProt Q7TRX0

CCCCCCC(=O)OCCCC
inactive: UniProt Q7TR79 | UniProt Q7TRX0

CCCCCCC=CC=O
inactive: UniProt Q7TR79 | UniProt Q7TRX0

CC(=O)C=CC1=C(C)CCCC1(C)C
inactive: UniProt Q7TR79 | UniProt Q7TRX0

CCc1nccnc1CC
inactive: UniProt Q7TR79 | UniProt Q7TRX0

CCC=CCCC=CC=O
inactive: UniProt Q7TR79 | UniProt Q7TRX0

COc1nccnc1C(C)C
inactive: UniProt Q7TR79 | UniProt Q7TRX0
